# Reference: ChEMBL document CHEMBL4138242, “Synthesis and antibacterial evaluation of novel cationic chalcone derivatives possessing broad spectrum antibacterial activity” (Eur J Med Chem, 2018)
# Active and inactive are the calls of the source. The calls are words filed in the database; no cut-off is given here.
# Columns and labels:
# Staphylococcus aureus [1] = test: Antibacterial activity against Staphylococcus aureus ATCC 29213 after 16 to 20 hrs by broth microdilution method; format: functional
# How it was run: (§1)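 Broth microdilution per CLSI. Bacteria grown 4-6 h (about 10⁸ CFU/mL), then diluted to about 10⁶ CFU/mL. Medium: Mueller-Hinton broth, except Luria-Bertani broth for E. coli. Compounds in sterile water, twofold series 256-0.5 µg/mL, mixed 1:1 with inoculum, 37 °C for 16-20 h. MIC is the lowest concentration without visible growth. Duplicate wells; experiment repeated at least twice.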
# Escherichia coli [2] = test: Disruption of 72 hrs cultured Escherichia coli ATCC 25922 biofilm assessed as decrease in cell viability in biofilm after 24 hrs by crystal violet staining-based assay; format: functional, organism-based
# Staphylococcus aureus [3] = test: Antibacterial activity against methicillin-resistant Staphylococcus aureus clinical isolate 20130911034sau after 16 to 20 hrs by broth microdilution method; format: functional
# How it was run: (§2)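 CLSI broth microdilution in Mueller-Hinton broth. A 4-6 h culture was diluted to about 10⁶ CFU/mL and mixed 1:1 with compound dilutions prepared at 256 to 0.5 µg/mL from aqueous stocks. Plates were incubated at 37 °C for 16-20 h and read visually for MIC. Each concentration was run in duplicate, and the experiment was repeated at least twice. Vancomycin and meropenem were comparators.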
# Staphylococcus aureus [4] = test: Bactericidal activity against methicillin-resistant Staphylococcus aureus in presence of 50% sheep serum after 20 to 24 hrs; format: functional; conditions: read-out: MBC99.9
# How it was run: (§3)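 MRSA at 10⁵ CFU/mL in 50% MHB plus 50% sheep serum, plasma or defibrinated blood; serum and plasma were obtained by centrifugation at 3,500 rpm for 10 min. Aqueous dilutions prepared at 512-4 µg/mL were added 1:3 to the suspension and incubated for 20-24 h at 37 °C. Well contents (20 µL) were plated on MHA for 20-24 h, and MBC was the concentration giving no colonies.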
# Staphylococcus aureus [5] = test: Antibacterial activity against methicillin-resistant Staphylococcus aureus clinical isolate 1-may after 16 to 20 hrs by broth microdilution method; format: functional; how it was run: as §2
# Escherichia coli [6] = test: Induction of cytoplasmic membrane depolarization in Escherichia coli ATCC 25922 at 10 to 20 ug/ml measured every 2 mins for 12 mins by DiSC35 dye-based fluorescence assay; format: functional, organism-based
# How it was run: (§4)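 Mid-log cells (~10⁸ CFU/mL) were suspended in PBS (S. aureus) or HEPES/glucose/KCl with EDTA (E. coli). They were preloaded with DiSC3(5) for 30 min (S. aureus) or 40 min (E. coli), and baseline fluorescence was read for 8 min. Compound was added to 20 µg/mL final, and fluorescence (ex 622/em 670 nm) was read every 2 min for 12 min. Water served as control.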
# Staphylococcus aureus [7] = test: Antibacterial activity against methicillin-resistant Staphylococcus aureus clinical isolate 1208143 after 16 to 20 hrs by broth microdilution method; format: functional; how it was run: as §2
# Staphylococcus aureus [8] = test: Antibacterial activity against methicillin-resistant Staphylococcus aureus clinical isolate 1207007 after 16 to 20 hrs by broth microdilution method; format: functional; how it was run: as §2
# Staphylococcus aureus [9] = test: Antibacterial activity against methicillin-resistant Staphylococcus aureus clinical isolate 1105183 cono7 after 16 to 20 hrs by broth microdilution method; format: functional; how it was run: as §2
# Staphylococcus aureus [10] = test: Antibacterial activity against methicillin-resistant Staphylococcus aureus clinical isolate 0831010 after 16 to 20 hrs by broth microdilution method; format: functional; how it was run: as §2
# Escherichia coli [11] = test: Induction of inner membrane permeabilization in Escherichia coli ATCC 25922 at 10 to 20 ug/ml measured every 2 mins for 12 mins by propidium iodide staining-based fluorescence assay; format: functional, organism-based
# How it was run: (§5)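 Mid-log cells (~10⁸ CFU/mL) were suspended in PBS (S. aureus) or HEPES/glucose/KCl (E. coli). They were preincubated with propidium iodide for 30 min (S. aureus) or 40 min (E. coli), and baseline fluorescence was read for 8 min. Compound was added to 20 µg/mL final, and fluorescence (ex 535/em 617 nm) was read every 2 min for 12 min.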
# HeLa [12] = test: Cytotoxicity against human HeLa cells assessed as effect on cell morphology at 2 to 4 times MIC after 24 hrs by electron scanning microscopic method; format: cell-based
# How it was run: (§6)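 HeLa cells in DMEM with 10% FBS (37 °C, 5% CO₂), seeded in 12-well plates and left to adhere overnight. Treated 24 h with compound at 2× and 4× MIC; untreated and 0.1% Triton X-100 controls. Cells washed with PBS and imaged for morphology. For live/dead imaging, stained with 2 µM calcein AM and 4.5 µM PI for 15 min at 37 °C.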
# Staphylococcus aureus [13] = test: Antibacterial activity against methicillin-resistant Staphylococcus aureus clinical isolate 0906202 after 16 to 20 hrs by broth microdilution method; format: functional; how it was run: as §2
# Escherichia coli [14] = test: Bactericidal activity against Escherichia coli ATCC 25922 at 6 to 8 times MIC after 6 hrs by time-kill assay; format: functional, organism-based
# How it was run: (§7)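 Overnight cultures diluted 1:10,000 in MHB and grown at 37 °C, 225 rpm, for 2 h (early exponential) or 5 h (late exponential). Cells exposed to compound at 6× or 8× MIC in tubes at 37 °C, 225 rpm. At intervals, aliquots were spun, resuspended in PBS, tenfold diluted, plated on MHA overnight at 37 °C and counted as CFU/mL. Biological replicates.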
# Salmonella enterica = test: Antibacterial activity against Salmonella enterica ATCC 13076 after 16 to 20 hrs by broth microdilution method; format: functional; how it was run: as §1
# Staphylococcus aureus [15] = test: Ratio of MBC99.9 for methicillin-resistant Staphylococcus aureus in presence of 50% sheep serum to MBC99.9 for methicillin-resistant Staphylococcus aureus ATCC 29213 in presence of 50% sheep plasma; format: functional; how it was run: as §3
# Enterococcus faecalis = test: Antibacterial activity against Enterococcus faecalis ATCC 29212 after 16 to 20 hrs by broth microdilution method; format: functional; how it was run: as §1
# Staphylococcus aureus [16] = test: Antibacterial activity against methicillin-resistant Staphylococcus aureus clinical isolate 20131012632sau after 16 to 20 hrs by broth microdilution method; format: functional; how it was run: as §2
# Staphylococcus aureus [17] = test: Bactericidal activity against Staphylococcus aureus ATCC 29213 at 6 times MIC after 3 hrs by time-kill assay (reference value: 10^6.1 CFU/ml); format: functional; how it was run: as §7
# Staphylococcus aureus [18] = test: Induction of inner membrane permeabilization in Staphylococcus aureus ATCC 29213 at 10 to 20 ug/ml measured every 2 mins for 12 mins by propidium iodide staining-based fluorescence assay; format: functional, organism-based; how it was run: as §5
# Staphylococcus aureus [19] = test: Induction of cytoplasmic membrane depolarization in Staphylococcus aureus ATCC 29213 at 10 to 20 ug/ml measured every 2 mins for 12 mins by DiSC35 dye-based fluorescence assay; format: functional, organism-based; how it was run: as §4
# Staphylococcus aureus [20] = test: Bactericidal activity against methicillin-resistant Staphylococcus aureus in presence of 50% sheep blood after 20 to 24 hrs; format: functional; conditions: read-out: MBC99.9; how it was run: as §3
# HeLa [21] = test: Cytotoxicity against human HeLa cells at 2 to 4 times MIC after 24 hrs by calcein AM/propidium iodide staining-based fluorescence microscopic method; format: cell-based; how it was run: as §6
# Staphylococcus aureus [22] = test: Antibacterial activity against methicillin-resistant Staphylococcus aureus clinical isolate 1104060 after 16 to 20 hrs by broth microdilution method; format: functional; how it was run: as §2
# Escherichia coli [23] = test: Antibacterial activity against Escherichia coli ATCC 25922 after 16 to 20 hrs by broth microdilution method; format: functional; how it was run: as §1
# [24] = Hemolytic activity in sheep RBC after 1 hr; format: ADME, cell-based, Ovis aries, Erythrocyte; conditions: sheep red blood cells (erythrocytes)
# How it was run: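 Sheep red blood cells (150 µL suspension) mixed with 50 µL of compound dilutions (5120-10 µg/mL), 1 h at 37 °C, then centrifuged. Supernatant read at 540 nm. Percent hemolysis calculated relative to RBC-only control (0%) and 0.1% Triton X-100 (100%).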
smiles,measurement,setting,value
CCCCCCCC[N+](C)(C)CC(=O)Nc1ccc(C(=O)/C=C/c2ccccc2)cc1.[Cl-],MIC,Staphylococcus aureus [1],1 µg/mL
same,Activity,Escherichia coli [2],Active
same,MIC,Staphylococcus aureus [3],0.5 µg/mL
same,MBC,Staphylococcus aureus [4],32 µg/mL
same,MIC,Staphylococcus aureus [5],1 µg/mL
same,Activity,Escherichia coli [6],Active
same,MIC,Staphylococcus aureus [7],2 µg/mL
same,MIC,Staphylococcus aureus [8],0.5 µg/mL
same,MIC,Staphylococcus aureus [9],1 µg/mL
same,MIC,Staphylococcus aureus [10],1 µg/mL
same,Activity,Escherichia coli [11],Active
same,Activity,HeLa [12],Non-Toxic
same,MIC,Staphylococcus aureus [13],4 µg/mL
same,Activity,Escherichia coli [14],Active
same,MIC,Salmonella enterica,4 µg/mL
same,Ratio,Staphylococcus aureus [15],2
same,MIC,Enterococcus faecalis,1 µg/mL
same,MIC,Staphylococcus aureus [16],4 µg/mL
same,Activity,Staphylococcus aureus [17],1 CFU/ml
same,Activity,Staphylococcus aureus [18],Active
same,Activity,Staphylococcus aureus [19],Active
same,MBC,Staphylococcus aureus [20],128 µg/mL
same,Activity,HeLa [21],Toxic
same,MIC,Staphylococcus aureus [22],8 µg/mL
same,MIC,Escherichia coli [23],2 µg/mL
same,HC50 at 1 h,[24],228 µg/mL
